Test results: ChEMBL document CHEMBL4118253, “Expedient synthesis and biological evaluation of alkenyl acyclic nucleoside phosphonate prodrugs” (Bioorg Med Chem, 2018)

Columns and labels:
Influenza A virus [1] = experiment: Antiviral activity against Influenza A virus H1N1 infected in MDCK cells assessed as inhibition of virus-induced cytopathicity by MTS assay; format: functional, organism-based
Influenza A virus H3N2 [2] = experiment: Antiviral activity against Influenza A virus H3N2 infected in MDCK cells assessed as inhibition of virus-induced cytopathicity by MTS assay; format: functional, organism-based
Influenza B virus [3] = experiment: Antiviral activity against Influenza B virus infected in MDCK cells assessed as inhibition of virus-induced cytopathicity by MTS assay; format: functional, organism-based
[4] = Cytotoxicity against MDCK cells assessed as alteration of cell morphology by microscopic analysis; format: cell-based, Canis lupus familiaris; conditions: dog
Influenza A virus [5] = experiment: Antiviral activity against Influenza A virus H1N1 infected in MDCK cells assessed as inhibition of virus-induced visual cytopathicity; format: functional, organism-based
Influenza A virus H3N2 [6] = experiment: Antiviral activity against Influenza A virus H3N2 infected in MDCK cells assessed as inhibition of virus-induced visual cytopathicity; format: functional, organism-based
Influenza B virus [7] = experiment: Antiviral activity against Influenza B virus infected in MDCK cells assessed as inhibition of virus-induced visual cytopathicity; format: functional, organism-based
Vaccinia virus = experiment: Antiviral activity against Vaccinia virus infected in HEL cells assessed as inhibition of virus-induced cytopathicity; format: functional, organism-based; conditions: Orthopoxvirus vaccinia
Human alphaherpesvirus 3 = experiment: Antiviral activity against thymidine kinase deficient Varicella-Zoster virus infected in HEL cells assessed as reduction in virus plaque formation; format: functional, organism-based; conditions: Human alphaherpesvirus 3, HEL
[8] = Cytotoxicity against HEL cells assessed as alteration of cell morphology by microscopic analysis; format: cell-based; conditions: human
Summary of the method: (§1)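 The value is the minimal cytotoxic concentration (MCC), the lowest concentration that causes a microscopically visible change in cell morphology. It was read in the same HEL or Vero cell cultures used for the antiviral tests.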

Human adenovirus 2 = experiment: Antiviral activity against Adenovirus 2 infected in HEL cells assessed as inhibition of virus-induced cytopathicity; format: functional, organism-based; conditions: Human mastadenovirus C
Human betaherpesvirus 5 [9] = experiment: Antiviral activity against Human cytomegalovirus AD169 infected in HEL cells assessed as inhibition of virus-induced cytopathicity; format: functional, organism-based; conditions: Human betaherpesvirus 5, AD169, HEL
Human betaherpesvirus 5 [10] = experiment: Antiviral activity against Human cytomegalovirus Davis infected in HEL cells assessed as inhibition of virus-induced cytopathicity; format: functional, organism-based; conditions: Human betaherpesvirus 5, Davis
Human respirovirus 3 = experiment: Antiviral activity against Parainfluenza virus 3 infected in human HeLa cells assessed as inhibition of virus-induced cytopathicity; format: functional, organism-based; conditions: Human respirovirus 3, HeLa
[11] = test system: Mammalian orthoreovirus 1; experiment: Antiviral activity against Reovirus-1 infected in human HeLa cells assessed as inhibition of virus-induced cytopathicity; format: functional, organism-based; conditions: Mammalian orthoreovirus 1, HeLa
Coxsackievirus B4 = experiment: Antiviral activity against Coxsackie virus B4 infected in African green monkey Vero cells assessed as inhibition of virus-induced cytopathicity; format: functional, organism-based; conditions: Enterovirus B
Punta Toro virus = experiment: Antiviral activity against Punta Toro virus infected in African green monkey Vero cells assessed as inhibition of virus-induced cytopathicity; format: functional, organism-based
[12] = Cytotoxicity against African green monkey Vero cells assessed as alteration of cell morphology by microscopic analysis; format: cell-based; conditions: chlorocebus sabaeus; summary of the method: as §1
[13] = test system: Respiratory syncytial virus; experiment: Antiviral activity against Respiratory syncytial virus infected in human HeLa cells assessed as inhibition of virus-induced cytopathicity; format: functional, organism-based
Sindbis virus = experiment: Antiviral activity against Sindbis Virus infected in African green monkey Vero cells assessed as inhibition of virus-induced cytopathicity; format: functional, organism-based
Yellow fever virus = experiment: Antiviral activity against Yellow fever virus infected in African green monkey Vero cells assessed as inhibition of virus-induced cytopathicity; format: functional, organism-based
[14] = Cytotoxicity against human HeLa cells assessed as alteration of cell morphology by microscopic analysis; format: cell-based

| Compound | EC50 (Influenza A virus [1]) [µM] | EC50 (Influenza A virus H3N2 [2]) [µM] | MCC [4] [µM] | EC50 (Influenza A virus [5]) [µM] | EC50 (Influenza A virus H3N2 [6]) [µM] | EC50 (Influenza B virus [7]) [µM] | EC50 (Vaccinia virus) [µM] | MCC [8] [µM] | also measured |
| --- | --- | --- | --- | --- | --- | --- | --- | --- | --- |
| NC12CC3CC(CC(C3)C1)C2 [AMANTADINE] | 1.4 | 1.6 | > 100 | 1.8 | 2 | > 100 | – | – | EC50 (Influenza B virus [3]): > 100 µM |
| O=c1[nH]c(=O)n([C@H]2C[C@H](O)[C@@H](CO)O2)cc1/C=C/Br [BRIVUDINE] | – | – | – | – | – | – | 19 | 250 to 300 | EC50 (Human alphaherpesvirus 3): 0.57 µM |
| Nc1ccn(C[C@@H](CO)OCP(=O)(O)O)c(=O)n1 [CIDOFOVIR] | – | – | – | – | – | – | 37 | > 250 | EC50 (Human adenovirus 2): 22 µM; EC50 (Human betaherpesvirus 5 [9]): 1.24 µM |
| Nc1nc2c(ncn2COC(CO)CO)c(=O)[nH]1 [GANCICLOVIR] | – | – | – | – | – | – | > 100 | > 100 | EC50 (Human betaherpesvirus 5 [9]): 11.4 µM; EC50 (Human betaherpesvirus 5 [10]): 2.29 µM |
| COc1c(C)c2c(c(O)c1C/C=C(\C)CCC(=O)O)C(=O)OC2 [MYCOPHENOLIC ACID] | – | – | – | – | – | – | – | – | EC50 (Human respirovirus 3): 0.4 µM; EC50 [11]: 6.8 µM; EC50 (Coxsackievirus B4): > 100 µM; EC50 (Punta Toro virus): 6.1 µM; MCC [12]: > 100 µM |
| CCOC(=O)C1=C[C@@H](OC(CC)CC)[C@H](NC(C)=O)[C@@H](N)C1 [OSELTAMIVIR] | 0.2 | > 100 | > 100 | 1.5 | > 100 | 2.9 | – | – | – |
| NC(=O)c1ncn([C@@H]2O[C@H](CO)[C@@H](O)[C@H]2O)n1 [RIBAVIRIN] | – | – | > 100 | – | – | – | – | – | EC50 (Human respirovirus 3): 95 µM; EC50 [11]: > 250 µM; EC50 [13]: 25 µM; EC50 (Sindbis virus): > 250 µM; EC50 (Coxsackievirus B4): > 250 µM; EC50 (Yellow fever virus): > 250 µM; MCC [12]: > 250 µM; MCC [14]: > 250 µM |
| CC(N)C12CC3CC(CC(C3)C1)C2 (configuration not stated) [RIMANTADINE] | > 200 | 0.7 | > 200 | > 200 | 0.4 | > 200 | – | – | EC50 (Influenza B virus [3]): > 200 µM |
| Nc1ccn([C@H]2CC[C@@H](CO)O2)c(=O)n1 [ZALCITABINE] | – | – | – | – | – | – | – | > 250 | EC50 (Human adenovirus 2): 10 µM |
